Experimental data from ChEMBL document CHEMBL1649065, “Solomonsterols A and B from Theonella swinhoei. The first example of C-24 and C-23 sulfated sterols from a marine source endowed with a PXR agonistic activity” (J Med Chem, 2011).
Active and inactive are the calls of the source. No cut-off for these calls is given here.

Key:
[1] = target: T1, PXR (nuclear receptor subfamily 1 group I member 2) (Homo sapiens, UniProt O75469); assay: Transactivation of PXR in human HepG2 cells assessed as induction of luciferase activity at 50 uM by luciferase reporter gene assay relative to control; settings: read-out: FC
T1 sequence (O75469 whole entry): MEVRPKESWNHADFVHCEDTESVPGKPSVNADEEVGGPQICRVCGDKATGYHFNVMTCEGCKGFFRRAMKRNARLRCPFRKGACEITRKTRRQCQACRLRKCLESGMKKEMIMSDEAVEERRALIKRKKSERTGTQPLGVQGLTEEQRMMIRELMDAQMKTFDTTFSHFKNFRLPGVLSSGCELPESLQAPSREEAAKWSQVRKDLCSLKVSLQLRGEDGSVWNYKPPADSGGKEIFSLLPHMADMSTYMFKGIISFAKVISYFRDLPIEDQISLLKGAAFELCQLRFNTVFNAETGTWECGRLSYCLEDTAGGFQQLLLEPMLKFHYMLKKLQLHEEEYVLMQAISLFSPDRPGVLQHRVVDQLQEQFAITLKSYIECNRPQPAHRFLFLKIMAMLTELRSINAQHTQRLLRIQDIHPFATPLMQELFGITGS

[2] = target: T2, Nuclear receptor subfamily 1 group I member 2 (Homo sapiens, UniProt O75469); assay: Induction of PXR-mediated MDR1 gene expression in human HepG2 cells at 50 uM by RT-PCR analysis; assay type: cell-based; settings: hepg2, 50 µM
T2 sequence (O75469 whole entry): T1 sequence (O75469 whole entry)
Outline: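 HepG2 hepatocytes treated with compound; mRNA quantified by SYBR Green real-time PCR in triplicate, CT normalised to GAPDH, relative expression computed as 2^-ΔΔCT.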

RAW264.7 [3] = assay: Immunomodulatory activity in mouse RAW264.7 cells assessed as inhibition of IL1-beta mRNA expression at 50 uM by RT-PCR analysis; assay type: functional
Outline: (§1)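 RAW264.7 macrophages incubated 24 h with 10 and 50 μM plus bacterial LPS; total RNA extracted with TRIZOL, 50 ng template amplified by SYBR Green real-time PCR (0.2 μM each primer, 40 cycles), triplicate reactions; CT normalised to GAPDH, relative expression as 2^-ΔΔCT.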

RAW264.7 [4] = assay: Cytotoxicity against mouse RAW264.7 cells at 10 to 50 uM; assay type: cell-based; settings: raw264.7, 50 µM
Outline: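 Murine macrophages exposed to 10 and 50 μM in presence of bacterial LPS; at end of experiment viability scored by trypan blue exclusion.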

RAW264.7 [5] = assay: Immunomodulatory activity in mouse RAW264.7 cells assessed as effect on TNFalpha mRNA expression at 10 to 50 uM by RT-PCR analysis; assay type: functional, cell-based
Outline: as §1

SMILES | fold induction at 50 µM [1] | Activity [2] | inhibition at 50 µM (RAW264.7 [3]) [%] | Activity (RAW264.7 [4]) | Activity (RAW264.7 [5])
C[C@H](CCOS(=O)(=O)[O-])[C@H]1CC[C@H]2[C@@H]3CC[C@H]4C[C@H](OS(=O)(=O)[O-])[C@@H](OS(=O)(=O)[O-])C[C@]4(C)[C@H]3CC[C@]12C.[Na+].[Na+].[Na+] [SOLOMONSTEROL B] | 4 | Active | 50 | Non-toxic | inactive
C[C@H](CCCOS(=O)(=O)[O-])[C@H]1CC[C@H]2[C@@H]3CC[C@H]4C[C@H](OS(=O)(=O)[O-])[C@@H](OS(=O)(=O)[O-])C[C@]4(C)[C@H]3CC[C@]12C.[Na+].[Na+].[Na+] [SOLOMONSTEROL A] | 4 | Active | 50 | Non-toxic | inactive
